In ChEMBL document CHEMBL1156952, “Synthesis and biological evaluations of novel bendazac lysine analogues as potent anticataract agents” (Bioorg Med Chem Lett, 2010):

Experiments:
[1] = Aqueous solubility of the compound; type: physicochemical; details: water (aqueous)
[2] = species: Oryctolagus cuniculus; test: Induction of total-antioxidant capacity level in rabbit lens homogenates at 5 mM (Rvb= 0.04 u/mg); type: functional, tissue-based; details: Lens of camera-type eye
Procedure, shortened: (§1)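 Rabbit lenses were cultured in DMEM under FeCl3 (0.02%) plus H2O2 (2%) challenge, with compound at 5, 10 or 15 mM in the medium. Each group's lenses were then homogenized. Water-soluble protein, total antioxidant capacity and malondialdehyde were each measured in the homogenate with a reagent kit.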

[3] = species: Oryctolagus cuniculus; test: Reduction of malondialdehyde level in rabbit lens homogenates at 5 mM (Rvb= 0.46 +/-0.27 nmol/mg); type: functional, tissue-based; details: Lens of camera-type eye; procedure, shortened: as §1
[4] = species: Oryctolagus cuniculus; test: Reduction of malondialdehyde level in rabbit lens homogenates at 10 mM (Rvb= 0.46 +/-0.27 nmol/mg); type: functional, tissue-based; details: Lens of camera-type eye; procedure, shortened: as §1
[5] = species: Oryctolagus cuniculus; test: Induction of water-solvent protein level in rabbit lens homogenates at 5 mM (Rvb= 7.40 +/-0.73 mg/mL); type: functional, tissue-based; details: Lens of camera-type eye; procedure, shortened: as §1
[6] = species: Oryctolagus cuniculus; test: Reduction of malondialdehyde level in rabbit lens homogenates at 15 mM (Rvb= 0.46 +/-0.27 nmol/mg); type: functional, tissue-based; details: Lens of camera-type eye; procedure, shortened: as §1
[7] = species: Oryctolagus cuniculus; test: Induction of total-antioxidant capacity level in rabbit lens homogenates at 15 mM (Rvb= 0.04 u/mg); type: functional, tissue-based; details: Lens of camera-type eye; procedure, shortened: as §1
[8] = species: Oryctolagus cuniculus; test: Induction of total-antioxidant capacity level in rabbit lens homogenates at 10 mM (Rvb= 0.04 u/mg); type: functional, tissue-based; details: Lens of camera-type eye; procedure, shortened: as §1
[9] = species: Oryctolagus cuniculus; test: Anticataract activity against FeCl3/H2O2-induced cataract in rabbit lens treated 1 hr before FeCl3/H2O2 challenge measured after 24 hrs; type: functional, tissue-based; details: Lens of camera-type eye
[10] = Anticataract activity against FeCl3/H2O2-induced cataract in rabbit lens assessed as extensive mature nuclear opacity at 0.5 mM treated 1 hr before FeCl3/H2O2 challenge measured after 24 hrs; type: functional, Oryctolagus cuniculus, Lens of camera-type eye
[11] = Anticataract activity against FeCl3/H2O2-induced cataract in rat lens assessed as slight degree of opacificaion at 0.5 mM treated 1 hr before FeCl3/H2O2 challenge measured after 24 hrs; type: functional, Lens of camera-type eye
Procedure, shortened: (§2)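 Isolated rat lenses were cultured in DMEM and challenged with FeCl3 (0.02%) plus H2O2 (0.5%). Compounds were added at 0.5 mM to the medium of transparent lenses, with a challenged, untreated control. Lenses were scored as the percentage at each opacification grade (−, +, ++, +++).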

[12] = Anticataract activity against FeCl3/H2O2-induced cataract in rabbit lens assessed as absence of opacificaion at 10 mM treated 1 hr before FeCl3/H2O2 challenge measured after 24 hrs; type: functional, Oryctolagus cuniculus, Lens of camera-type eye
[13] = Anticataract activity against FeCl3/H2O2-induced cataract in rabbit lens assessed as middle degree of opacificaion at 0.5 mM treated 1 hr before FeCl3/H2O2 challenge measured after 24 hrs; type: functional, Oryctolagus cuniculus, Lens of camera-type eye
[14] = Anticataract activity against FeCl3/H2O2-induced cataract in rat lens assessed as middle degree of opacificaion at 0.5 mM treated 1 hr before FeCl3/H2O2 challenge measured after 24 hrs; type: functional, Lens of camera-type eye; procedure, shortened: as §2
[15] = Anticataract activity against FeCl3/H2O2-induced cataract in rat lens assessed as absence of opacificaion at 0.5 mM treated 1 hr before FeCl3/H2O2 challenge measured after 24 hrs; type: functional, Lens of camera-type eye; procedure, shortened: as §2
[16] = Anticataract activity against FeCl3/H2O2-induced cataract in rat lens assessed as extensive mature nuclear opacity at 0.5 mM treated 1 hr before FeCl3/H2O2 challenge measured after 24 hrs; type: functional, Lens of camera-type eye; procedure, shortened: as §2
[17] = Anticataract activity against FeCl3/H2O2-induced cataract in rabbit lens assessed as extensive mature nuclear opacity at 10 mM treated 1 hr before FeCl3/H2O2 challenge measured after 24 hrs; type: functional, Oryctolagus cuniculus, Lens of camera-type eye
[18] = Anticataract activity against FeCl3/H2O2-induced cataract in rabbit lens assessed as absence of opacificaion at 0.5 mM treated 1 hr before FeCl3/H2O2 challenge measured after 24 hrs; type: functional, Oryctolagus cuniculus, Lens of camera-type eye
[19] = Anticataract activity against FeCl3/H2O2-induced cataract in rabbit lens assessed as slight degree of opacificaion at 10 mM treated 1 hr before FeCl3/H2O2 challenge measured after 24 hrs; type: functional, Oryctolagus cuniculus, Lens of camera-type eye
[20] = Anticataract activity against FeCl3/H2O2-induced cataract in rabbit lens assessed as middle degree of opacificaion at 10 mM treated 1 hr before FeCl3/H2O2 challenge measured after 24 hrs; type: functional, Oryctolagus cuniculus, Lens of camera-type eye
[21] = Anticataract activity against FeCl3/H2O2-induced cataract in rabbit lens assessed as slight degree of opacificaion at 0.5 mM treated 1 hr before FeCl3/H2O2 challenge measured after 24 hrs; type: functional, Oryctolagus cuniculus, Lens of camera-type eye

## Cc1ccc(Cn2nc(OC(C(=O)[O-])C(=O)[O-])c3ccccc32)cc1.[Na+].[Na+]
[1]
  solubility: < 1 mg/mL

## Cc1ccc(Cn2nc(OC(C(=O)O)C(=O)O)c3ccccc32)cc1.NCCCC[C@H](N)C(=O)O
[1]
  solubility: 57.4 mg/mL

## N[C@@H](Cc1c[nH]cn1)C(=O)O.O=C(O)C(Oc1nn(Cc2cccc(F)c2)c2ccccc12)C(=O)O
[1]
  solubility: 56.6 mg/mL

## N[C@@H](Cc1c[nH]cn1)C(=O)O.O=C(O)C(Oc1nn(Cc2ccccc2)c2ccccc12)C(=O)O
[2]
  T-AOC level: 0.21 U/mg
[3]
  MDA level: 0.04 nmol/mg
[4]
  MDA level: 0.03 nmol/mg
[5]
  WSP level: 13 mg/mL
[6]
  MDA level: 0.08 nmol/mg
[7]
  T-AOC level: 0.34 U/mg
[8]
  T-AOC level: 0.64 U/mg
[9]
  Activity: Dose-dependent effect

## N[C@@H](Cc1c[nH]cn1)C(=O)O.O=C(O)C(Oc1nn(Cc2ccc(Cl)cc2)c2ccccc12)C(=O)O
[1]
  solubility: 51 mg/mL

## O=C([O-])C(Oc1nn(Cc2ccc(Cl)cc2)c2ccccc12)C(=O)[O-].[K+].[K+]
[1]
  solubility: < 1 mg/mL

## NCCCC[C@H](N)C(=O)O.O=C(O)COc1nn(Cc2ccccc2)c2ccccc12 [BENDAZAC LYSINE]
[10]
  Activity: 0%
[11]
  Activity: 55%
[12]
  Activity: 20%
[13]
  Activity: 25%
[14]
  Activity: 40%
[15]
  Activity: 0%
[1]
  solubility: 93.8 mg/mL
[16]
  Activity: 5%
[17]
  Activity: 0%
[18]
  Activity: 0%
[19]
  Activity: 65%
[20]
  Activity: 15%
[21]
  Activity: 75%

## Cc1ccc(Cn2nc(OC(C(=O)O)C(=O)O)c3ccccc32)cc1.N[C@@H](Cc1c[nH]cn1)C(=O)O
[1]
  solubility: 71 mg/mL

## O=C([O-])C(Oc1nn(Cc2cccc(Cl)c2)c2ccccc12)C(=O)[O-].[K+].[K+]
[1]
  solubility: < 1 mg/mL

## O=C([O-])C(Oc1nn(Cc2cccc(F)c2)c2ccccc12)C(=O)[O-].[K+].[K+]
[1]
  solubility: 2.4 mg/mL

## O=C(O)C(Oc1nn(Cc2ccc(Cl)cc2)c2ccccc12)C(=O)O
[1]
  solubility: < 1 mg/mL

## O=C(O)C(Oc1nn(Cc2ccccc2)c2ccccc12)C(=O)O
[1]
  solubility: < 1 mg/mL

## N[C@@H](Cc1c[nH]cn1)C(=O)O.O=C(O)C(Oc1nn(Cc2cccc(Cl)c2)c2ccccc12)C(=O)O
[1]
  solubility: 115 mg/mL

## O=C([O-])C(Oc1nn(Cc2ccc(Cl)cc2)c2ccccc12)C(=O)[O-].[Na+].[Na+]
[1]
  solubility: < 1 mg/mL

## O=C([O-])C(Oc1nn(Cc2ccccc2)c2ccccc12)C(=O)[O-].[K+].[K+]
[10]
  Activity: 30%
[11]
  Activity: 0%
[13]
  Activity: 40%
[14]
  Activity: 50%
[15]
  Activity: 0%
[1]
  solubility: 2.2 mg/mL
[16]
  Activity: 50%
[18]
  Activity: 0%
[21]
  Activity: 30%
